# Measurements taken from ChEMBL document CHEMBL1124654, “Synthesis and investigation of effects of 2-[4- [[(arylamino)carbonyl]amino]phenoxy]-2-methylpropionic acids on the affinity of hemoglobin for oxygen: structure-activity relationships” (1989).
# Values joined by “and” are separate entries in the source; they are usually repeats but may differ in a detail not shown here. Equal values may be shown once.
# Columns and labels:
# Type in all cases: functional
# Homo sapiens [1] = species on record: Homo sapiens; assay: Ability of 0.5 mm to reduce affinity of hemoglobin for oxygen is assessed from 50% partial pressure of oxygen in intact red cells
# Method in brief: (§1)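 Intact red cells: 30-µL aliquots of fresh heparinized normal whole blood added to 5 mL of compound diluted in 0.1 M HEPES, pH 7.4; final hemoglobin 12.5 ± 0.5 µM by spectrophotometry. Equilibrated 30 min at 37 °C, then oxygenated in the instrument chamber. P50 (mmHg PO2 at 50% deoxygenation) read from the O2-dissociation curve. Initial screen at 1 mM in duplicate.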
# Homo sapiens [2] = species on record: Homo sapiens; assay: Ability of 1 mm to reduce affinity of hemoglobin for oxygen is assessed from 50% partial pressure of oxygen in intact red cells; method in brief: as §1
# Homo sapiens [3] = species on record: Homo sapiens; assay: Ability of 0.5 mM to reduce affinity of hemoglobin for oxygen is assessed from 50% partial pressure of oxygen in membrane free hemoglobin solution
# Method in brief: (§2)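 Membrane-free hemoglobin: erythrocytes washed five times in 0.15 M NaCl, lysed in 5 volumes of water, filtered through paper and then down to 0.22 µm. Compound dissolved in 0.1 M HEPES, pH 7.4, hemoglobin added to a final 12.5 ± 0.5 µM, incubated 30 min at 37 °C. P50 taken from the O2-dissociation curve. Initial screen at 1 mM in duplicate.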
# Homo sapiens [4] = species on record: Homo sapiens; assay: Ability of 1 mM to reduce affinity of hemoglobin for oxygen is assessed from 50% partial pressure of oxygen in membrane free hemoglobin solution; method in brief: as §2
# [5] = molecular target: Hemoglobin HbA (Homo sapiens) (UniProt P69905+P68871); assay: Ratio of effect of compound on affinity of hemoglobin for oxygen to that of control
# Method in brief: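 Mean P50 with compound divided by mean P50 of the respective controls. P50 measured from O2-dissociation curves at 37 °C after 30 min in 0.1 M HEPES, pH 7.4, with hemoglobin at 12.5 ± 0.5 µM, in intact red cells or membrane-free hemoglobin.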
# Homo sapiens [6] = species on record: Homo sapiens; assay: Ability of 1 mM compound to reduce affinity of hemoglobin for oxygen is assessed from 50% partial pressure of oxygen in intact red cells; method in brief: as §1
# Homo sapiens [7] = species on record: Homo sapiens; assay: Ability of 0.05 mM to reduce affinity of hemoglobin for oxygen is assessed from 50% partial pressure of oxygen in intact red cells; method in brief: as §1
# Homo sapiens [8] = species on record: Homo sapiens; assay: Ability of 0.1 mM to reduce affinity of hemoglobin for oxygen is assessed from 50% partial pressure of oxygen in intact red cells; method in brief: as §1
# Homo sapiens [9] = species on record: Homo sapiens; assay: Ability of 0.2 mM to reduce affinity of hemoglobin for oxygen is assessed from 50% partial pressure of oxygen in intact red cells; method in brief: as §1
# Homo sapiens [10] = species on record: Homo sapiens; assay: Ability of 0.05 mM to reduce affinity of hemoglobin for oxygen is assessed from 50% partial pressure of oxygen in membrane free hemoglobin solution; method in brief: as §2
# Homo sapiens [11] = species on record: Homo sapiens; assay: Ability of 0.1 mM to reduce affinity of hemoglobin for oxygen is assessed from 50% partial pressure of oxygen in membrane free hemoglobin solution; method in brief: as §2
# Homo sapiens [12] = species on record: Homo sapiens; assay: Ability of 0.2 mM to reduce affinity of hemoglobin for oxygen is assessed from 50% partial pressure of oxygen in membrane free hemoglobin solution; method in brief: as §2
# Homo sapiens [13] = species on record: Homo sapiens; assay: Ability of 0.5 mM to reduce affinity of hemoglobin for oxygen is assessed from 50% partial pressure of oxygen in intact red cells; method in brief: as §1
# Homo sapiens [14] = species on record: Homo sapiens; assay: Ability of 1 mM to reduce affinity of hemoglobin for oxygen is assessed from 50% partial pressure of oxygen in intact red cells; method in brief: as §1
# Hemoglobin HbA (Homo sapiens), sequence (P68871 2-147 partner limits assumed): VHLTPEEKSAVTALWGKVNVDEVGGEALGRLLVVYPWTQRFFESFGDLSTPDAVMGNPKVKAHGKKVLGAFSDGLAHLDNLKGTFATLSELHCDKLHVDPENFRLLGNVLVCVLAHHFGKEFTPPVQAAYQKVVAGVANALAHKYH
# Hemoglobin HbA (Homo sapiens), sequence (P69905 2-142 limits assumed): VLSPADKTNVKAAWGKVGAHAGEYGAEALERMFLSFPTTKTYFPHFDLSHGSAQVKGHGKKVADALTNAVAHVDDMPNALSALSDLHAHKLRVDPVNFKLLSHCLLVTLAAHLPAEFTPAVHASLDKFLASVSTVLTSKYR
Compound,Ratio [5],P50 (Homo sapiens [3]) [mmHg],P50 (Homo sapiens [4]) [mmHg],P50 (Homo sapiens [6]) [mmHg],further results
CC(C)(Oc1ccc(NC(=O)Nc2ccc([N+](=O)[O-])cc2)cc1)C(=O)O,2.79 [middle of 4 runs],13,19,–,P50 (Homo sapiens [1]): 21 mmHg; P50 (Homo sapiens [2]): 26.5 mmHg
CC(C)(Oc1ccc(NC(=O)Nc2cc(Cl)c(Cl)c(Cl)c2)cc1)C(=O)O,–,–,–,–,P50 (Homo sapiens [7]): 27.5 mmHg; P50 (Homo sapiens [8]): 35 mmHg; P50 (Homo sapiens [9]): 60 mmHg; P50 (Homo sapiens [10]): 16.2 mmHg; P50 (Homo sapiens [11]): 28.5 mmHg; P50 (Homo sapiens [12]): 57.2 mmHg
CC(C)(Oc1ccc(NC(=O)Nc2ccc(C=O)cc2)cc1)C(=O)O,2.3 and 2.15,–,15,20.5,–
O=C(O)COc1ccc(NC(=O)Nc2ccc(Cl)c(Cl)c2)cc1,1.14 [middle of 4 runs],10,–,–,P50 (Homo sapiens [13]): 13 mmHg; P50 (Homo sapiens [9]): 11.5 mmHg; P50 (Homo sapiens [12]): 8 mmHg
CCOC(=O)Nc1ccc(NC(=O)Nc2ccc(OC(C)(C)C(=O)O)cc2)cc1,1.61 and 1.27,–,10.5,11.5,–
CC(C)(Oc1ccc(NC(=O)Nc2ccc(Cl)c([N+](=O)[O-])c2)cc1)C(=O)O,5.43 [middle of 4 runs],30,43.5,–,P50 (Homo sapiens [13]): 40 mmHg; P50 (Homo sapiens [14]): 52.5 mmHg
CC(C)(Oc1ccc(NC(=O)Nc2cc(F)cc(F)c2)cc1)C(=O)O,1.99 [middle of 4 runs],12.2,15.2,–,P50 (Homo sapiens [13]): 15 mmHg; P50 (Homo sapiens [14]): 21 mmHg
CC(C)(Oc1ccc(NS(=O)(=O)Cc2ccccc2)cc1)C(=O)O,1.34 and 1.64,–,9.16,11.5,–
CC(C)(Oc1ccc(NC(=O)Nc2ccccc2)cc1)C(=O)O,1.42 and 1.05,–,10,10,–
CC(C)(Oc1ccc(CCNC(=O)c2cc(Cl)cc(Cl)c2)cc1)C(=O)O,1.78 and 1.42 and 2.33,10,12.5,–,P50 (Homo sapiens [13]): 17.75 mmHg; P50 (Homo sapiens [14]): 22.75 mmHg
CC(C)(Oc1ccc(-c2ccccc2)cc1)C(=O)O,1 and 1.63,–,7,15.5,–
Cc1ccc(NC(=O)Nc2ccc(OC(C)(C)C(=O)O)cc2)cc1C,2.53 [middle of 4 runs],16.5,27.2,18.5,P50 (Homo sapiens [13]): 14.5 mmHg
CC(C)(Oc1ccc(NC(=O)Nc2cccc(Cl)c2Cl)cc1)C(=O)O,2.46 [middle of 4 runs],16,–,–,P50 (Homo sapiens [9]): 18.5 mmHg; P50 (Homo sapiens [12]): 12.5 mmHg
CC(C)(Oc1ccc(NC(=O)Nc2cc(Cl)c(Cl)cc2Cl)cc1)C(=O)O,–,–,–,–,P50 (Homo sapiens [7]): 14.25 mmHg; P50 (Homo sapiens [8]): 17.75 mmHg; P50 (Homo sapiens [9]): 31 mmHg; P50 (Homo sapiens [10]): 9 mmHg; P50 (Homo sapiens [11]): 12 mmHg; P50 (Homo sapiens [12]): 16.8 mmHg
COc1ccc(NC(=O)Nc2ccc(OC(C)(C)C(=O)O)cc2)cc1OC,2.07 and 1,–,14.5,8.5,–
CC(=O)Oc1ccc(NC(=O)Nc2ccc(OC(C)(C)C(=O)O)cc2)cc1,1.64 and 1.77,–,11.5,16,–
CC(C)(Oc1ccc(NC(=O)Nc2cc([N+](=O)[O-])ccc2Cl)cc1)C(=O)O,3.61 and 4.21,–,23.5,40,–
CC(C)(Oc1ccc(NC(=O)Nc2cc(Cl)cc(Cl)c2)cc1)C(=O)O,4.43 [middle of 4 runs],44.5,–,–,P50 (Homo sapiens [13]): 51 mmHg; P50 (Homo sapiens [9]): 22.75 mmHg; P50 (Homo sapiens [12]): 20.5 mmHg
CC(C)(Oc1ccc(NC(=O)Nc2ccc3c(c2)OCO3)cc1)C(=O)O,2.15 and 1.05,–,14,–,P50 (Homo sapiens [14]): 9.5 mmHg
CC(C)(Oc1ccc(NC(=O)Nc2ccc(Cl)c(Cl)c2)cc1)C(=O)O,2.29 [middle of 4 runs],28.5,–,–,P50 (Homo sapiens [13]): 23.5 mmHg; P50 (Homo sapiens [9]): 15.5 mmHg; P50 (Homo sapiens [12]): 14.2 mmHg
COc1cc(NC(=O)Nc2ccc(OC(C)(C)C(=O)O)cc2)cc(OC)c1OC,1.64 and 1.05,–,11.5,9.5,–
CC(C)(Oc1ccc(NC(=O)Nc2ccccc2O)cc1)C(=O)O,1.91 and 1.42,–,12.5,10,–
Cc1cc(C)c(NC(=O)Nc2ccc(OC(C)(C)C(=O)O)cc2)c(C)c1,1 and 1.26,–,6.5,12,–
COc1ccc(NC(=O)Nc2ccc(OC(C)(C)C(=O)O)cc2)cc1,2.11 and 1.25,–,19,12.5,–

# The next lines start with results.
Ratio [5],Compound,P50 (Homo sapiens [3]) [mmHg],P50 (Homo sapiens [4]) [mmHg],P50 (Homo sapiens [6]) [mmHg],further results
1.14 and 1.36,CC(C)(Oc1ccc(NC(=O)CNC(=O)c2ccc(Cl)cc2)cc1)C(=O)O,–,8.5,12,–
2.04 [middle of 4 runs],CC(C)(Oc1ccc(NC(=O)Nc2ccc(Cl)cc2Cl)cc1)C(=O)O,15.5,–,–,P50 (Homo sapiens [13]): 21.25 mmHg; P50 (Homo sapiens [9]): 14.75 mmHg; P50 (Homo sapiens [12]): 9.75 mmHg
2.56 [middle of 4 runs],CC(C)(Oc1ccc(NC(=O)Nc2cc(Cl)ccc2Cl)cc1)C(=O)O,18,–,–,P50 (Homo sapiens [13]): 23.75 mmHg; P50 (Homo sapiens [9]): 15.83 mmHg; P50 (Homo sapiens [12]): 11.5 mmHg
5.35 [middle of 4 runs],CC(C)(Oc1ccc(NC(=O)c2ccc(Cl)cc2)cc1)C(=O)O,27,39,–,P50 (Homo sapiens [14]): 37.5 mmHg and 19 mmHg
2 and 1.38,CC(C)(Oc1ccc(NC(=O)Nc2ccc(F)cc2)cc1)C(=O)O,–,18,12.5,–
1.07 and 1.26,CC(C)(Oc1ccc(CC(NC(=O)c2ccc(Cl)cc2)C(=O)O)cc1)C(=O)O (configuration not stated),–,7.5,12,–
2.88 and 1.72,Cc1ccc(NC(=O)Nc2ccc(OC(C)(C)C(=O)O)cc2)cc1,–,26,15.5,–
1.27 and 1.84,CC(C)(Oc1ccc(NC(=O)COc2ccc(Cl)cc2)cc1)C(=O)O,–,9.25,17.5,–
1.14 and 1.39,CC(C)(Oc1ccc(NC(=N)Nc2ccc(Cl)cc2)cc1)C(=O)O,–,9,16,–
1.14 and 1,CC(C)(Oc1ccc(NC(=O)Nc2ccc(C(=O)O)cc2)cc1)C(=O)O,–,8,9,–
2.34 [middle of 4 runs],CC(C)(Oc1ccc(NC(=O)c2cc(Cl)cc(Cl)c2)cc1)C(=O)O,12.2,16,–,P50 (Homo sapiens [13]): 19.66 mmHg; P50 (Homo sapiens [14]): 25.33 mmHg
1.75 and 1.42,CC(C)(Oc1ccc(NC(=O)Nc2ccccc2Cl)cc1)C(=O)O,–,14.2,16.2,–
1.63 [middle of 4 runs],CC(C)(Oc1ccc(CCNC(=O)c2ccc(Cl)cc2)cc1)C(=O)O [BEZAFIBRATE],9,14.2,–,P50 (Homo sapiens [13]): 14.5 mmHg; P50 (Homo sapiens [14]): 17 mmHg
2.89 and 1.5,CC(C)(Oc1ccc(NC(=O)Nc2cccc(Cl)c2)cc1)C(=O)O,–,22,17.75,–
1.68 and 1.21,CC(C)(Oc1ccc(NC(=O)Nc2ccc(O)cc2)cc1)C(=O)O,–,11,8.5,–
2.7 and 1.64,CC(C)(Oc1ccc(NC(=O)Nc2ccc(Cl)cc2)cc1)C(=O)O,–,21.8,19.5,–
